Results reported in ChEMBL document CHEMBL3046951, “Volatile constituents from the leaves of Callicarpa japonica Thunb. and their antibacterial activities” (2004).

Key:
Format in all cases: functional
Staphylococcus aureus [1] = test: Antimicrobial activity against Staphylococcus aureus ATCC 25923 assessed as growth inhibition rate at 25.52 mg/l after 72 hr by spectrophotometry; conditions: ATCC 25923, 72 h, read-out: GI
Bacillus cereus [2] = test: Antimicrobial activity against Bacillus cereus ATCC 11778 assessed as growth inhibition rate at 12.48 mg/l after 72 hr by spectrophotometry; conditions: ATCC 11778, 72 h, read-out: GI
Outline: (§1)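 Pure volatile compounds (purity >95%; one at 90%) were tested against B. cereus ATCC 11778. The strain was grown at 30 °C in nutrient broth for 24 h, then subcultured for 18 h. Optical density was read in a Bioscreen C every 24 h for 72 h, with 10% Tween 80 as the control.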

Salmonella typhimurium [3] = test: Antimicrobial activity against Salmonella enterica subsp. enterica serovar Typhimurium ATCC 14028 assessed as growth inhibition rate at 339.32 mg/l after 72 hr by spectrophotometry; conditions: ATCC 14028, 72 h, read-out: GI
Outline: (§2)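 Salmonella Typhimurium ATCC 14028 grown in nutrient broth at 30 °C, precultured 24 h, then subcultured 1:100 for 18 h before testing. Single volatile compounds (>95% pure) were added. OD was read every 24 h over 72 h in a Bioscreen C, with 10% Tween 80 as the comparison control.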

Vibrio parahaemolyticus [4] = test: Antimicrobial activity against Vibrio parahaemolyticus ATCC 33844 assessed as growth inhibition rate at 678.64 mg/l after 72 hr by spectrophotometry; conditions: ATCC 33844, 72 h, read-out: GI
Bacillus cereus [5] = test: Antimicrobial activity against Bacillus cereus ATCC 11778 assessed as growth inhibition rate at 678.64 mg/l after 72 hr by spectrophotometry; conditions: ATCC 11778, 72 h, read-out: GI; outline: as §1
Salmonella typhimurium [6] = test: Antimicrobial activity against Salmonella enterica subsp. enterica serovar Typhimurium ATCC 14028 assessed as growth inhibition rate at 25.52 mg/l after 72 hr by spectrophotometry; conditions: ATCC 14028, 72 h, read-out: GI; outline: as §2
Escherichia coli [7] = test: Antimicrobial activity against Escherichia coli O157:H7 ATCC 43894 assessed as growth inhibition rate at 678.64 mg/l after 72 hr by spectrophotometry; conditions: O157:H7 ATCC 43894, 72 h, read-out: GI
Outline: (§3)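 Authentic volatiles (>95% purity; 2,4-heptadienal 90%) tested against 18 h subcultures. Growth media: E. coli O157:H7 and S. aureus in tryptic soy broth at 37 °C; L. monocytogenes in tryptic soy broth at 30 °C; V. parahaemolyticus in tryptic soy broth + 3% NaCl at 37 °C; S. typhimurium in nutrient broth at 30 °C. Bioscreen C OD every 24 h for 72 h versus 10% Tween 80 control.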

Listeria monocytogenes [8] = test: Antimicrobial activity against Listeria monocytogenes ATCC 19111 assessed as growth inhibition rate at 678.64 mg/l after 72 hr by spectrophotometry; conditions: ATCC 19111, 72 h, read-out: GI
Outline: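 Pure volatile compounds (>95% purity) tested on Listeria monocytogenes ATCC 19111 in tryptic soy broth at 30 °C. Inoculum: 24 h culture subcultured (0.1 mL into 9.9 mL broth) and grown 18 h. Growth followed by Bioscreen C optical density every 24 h for 72 h against a 10% Tween 80 control.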

Bacillus cereus [9] = test: Antimicrobial activity against Bacillus cereus ATCC 11778 assessed as growth inhibition rate at 25.52 mg/l after 72 hr by spectrophotometry; conditions: ATCC 11778, 72 h, read-out: GI; outline: as §1
Listeria monocytogenes [10] = test: Antimicrobial activity against Listeria monocytogenes ATCC 19111 assessed as growth inhibition rate at 12.48 mg/l after 72 hr by spectrophotometry; conditions: ATCC 19111, 72 h, read-out: GI
Outline: (§4)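 L. monocytogenes was grown at 30 °C in tryptic soy broth, subcultured for 18 h, and exposed to pure volatile compounds (>95% purity). Growth was followed by Bioscreen C optical density every 24 h for 72 h against a 10% Tween 80 control.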

Salmonella typhimurium [11] = test: Antimicrobial activity against Salmonella enterica subsp. enterica serovar Typhimurium ATCC 14028 assessed as growth inhibition rate at 678.64 mg/l after 72 hr by spectrophotometry; conditions: ATCC 14028, 72 h, read-out: GI
Staphylococcus aureus [12] = test: Antimicrobial activity against Staphylococcus aureus ATCC 25923 assessed as growth inhibition rate at 67.88 mg/l after 72 hr by spectrophotometry; conditions: ATCC 25923, 72 h, read-out: GI
Listeria monocytogenes [13] = test: Antimicrobial activity against Listeria monocytogenes ATCC 19111 assessed as growth inhibition rate at 339.32 mg/l after 72 hr by spectrophotometry; conditions: ATCC 19111, 72 h, read-out: GI; outline: as §4
Vibrio parahaemolyticus [14] = test: Antimicrobial activity against Vibrio parahaemolyticus ATCC 33844 assessed as growth inhibition rate at 135.68 mg/l after 72 hr by spectrophotometry; conditions: ATCC 33844, 72 h, read-out: GI
Salmonella typhimurium [15] = test: Antimicrobial activity against Salmonella enterica subsp. enterica serovar Typhimurium ATCC 14028 assessed as growth inhibition rate at 67.88 mg/l after 72 hr by spectrophotometry; conditions: ATCC 14028, 72 h, read-out: GI
Salmonella typhimurium [16] = test: Antimicrobial activity against Salmonella enterica subsp. enterica serovar Typhimurium ATCC 14028 assessed as growth inhibition rate at 12.48 mg/l after 72 hr by spectrophotometry; conditions: ATCC 14028, 72 h, read-out: GI; outline: as §2
Staphylococcus aureus [17] = test: Antimicrobial activity against Staphylococcus aureus ATCC 25923 assessed as growth inhibition rate at 678.64 mg/l after 72 hr by spectrophotometry; conditions: ATCC 25923, 72 h, read-out: GI
Escherichia coli [18] = test: Antimicrobial activity against Escherichia coli O157:H7 ATCC 43894 assessed as growth inhibition rate at 339.32 mg/l after 72 hr by spectrophotometry; conditions: O157:H7 ATCC 43894, 72 h, read-out: GI
Salmonella typhimurium [19] = test: Antimicrobial activity against Salmonella enterica subsp. enterica serovar Typhimurium ATCC 14028 assessed as growth inhibition rate at 135.68 mg/l after 72 hr by spectrophotometry; conditions: ATCC 14028, 72 h, read-out: GI; outline: as §2
Escherichia coli [20] = test: Antimicrobial activity against Escherichia coli O157:H7 ATCC 43894 assessed as growth inhibition rate at 135.68 mg/l after 72 hr by spectrophotometry; conditions: O157:H7 ATCC 43894, 72 h, read-out: GI
Staphylococcus aureus [21] = test: Antimicrobial activity against Staphylococcus aureus ATCC 25923 assessed as growth inhibition rate at 135.68 mg/l after 72 hr by spectrophotometry; conditions: ATCC 25923, 72 h, read-out: GI
Escherichia coli [22] = test: Antimicrobial activity against Escherichia coli O157:H7 ATCC 43894 assessed as growth inhibition rate at 12.48 mg/l after 72 hr by spectrophotometry; conditions: O157:H7 ATCC 43894, 72 h, read-out: GI
Bacillus cereus [23] = test: Antimicrobial activity against Bacillus cereus ATCC 11778 assessed as growth inhibition rate at 67.88 mg/l after 72 hr by spectrophotometry; conditions: ATCC 11778, 72 h, read-out: GI; outline: as §1
Vibrio parahaemolyticus [24] = test: Antimicrobial activity against Vibrio parahaemolyticus ATCC 33844 assessed as growth inhibition rate at 12.48 mg/l after 72 hr by spectrophotometry; conditions: ATCC 33844, 72 h, read-out: GI
Staphylococcus aureus [25] = test: Antimicrobial activity against Staphylococcus aureus ATCC 25923 assessed as growth inhibition rate at 339.32 mg/l after 72 hr by spectrophotometry; conditions: ATCC 25923, 72 h, read-out: GI
Vibrio parahaemolyticus [26] = test: Antimicrobial activity against Vibrio parahaemolyticus ATCC 33844 assessed as growth inhibition rate at 67.88 mg/l after 72 hr by spectrophotometry; conditions: ATCC 33844, 72 h, read-out: GI
Bacillus cereus [27] = test: Antimicrobial activity against Bacillus cereus ATCC 11778 assessed as growth inhibition rate at 135.68 mg/l after 72 hr by spectrophotometry; conditions: ATCC 11778, 72 h, read-out: GI; outline: as §1
Vibrio parahaemolyticus [28] = test: Antimicrobial activity against Vibrio parahaemolyticus ATCC 33844 assessed as growth inhibition rate at 339.32 mg/l after 72 hr by spectrophotometry; conditions: ATCC 33844, 72 h, read-out: GI
Listeria monocytogenes [29] = test: Antimicrobial activity against Listeria monocytogenes ATCC 19111 assessed as growth inhibition rate at 25.52 mg/l after 72 hr by spectrophotometry; conditions: ATCC 19111, 72 h, read-out: GI; outline: as §4
Bacillus cereus [30] = test: Antimicrobial activity against Bacillus cereus ATCC 11778 assessed as growth inhibition rate at 339.32 mg/l after 72 hr by spectrophotometry; conditions: ATCC 11778, 72 h, read-out: GI; outline: as §1
Staphylococcus aureus [31] = test: Antimicrobial activity against Staphylococcus aureus ATCC 25923 assessed as growth inhibition rate at 12.48 mg/l after 72 hr by spectrophotometry; conditions: ATCC 25923, 72 h, read-out: GI
Listeria monocytogenes [32] = test: Antimicrobial activity against Listeria monocytogenes ATCC 19111 assessed as growth inhibition rate at 135.68 mg/l after 72 hr by spectrophotometry; conditions: ATCC 19111, 72 h, read-out: GI; outline: as §4
Escherichia coli [33] = test: Antimicrobial activity against Escherichia coli O157:H7 ATCC 43894 assessed as growth inhibition rate at 67.88 mg/l after 72 hr by spectrophotometry; conditions: O157:H7 ATCC 43894, 72 h, read-out: GI; outline: as §3
Vibrio parahaemolyticus [34] = test: Antimicrobial activity against Vibrio parahaemolyticus ATCC 33844 assessed as growth inhibition rate at 25.52 mg/l after 72 hr by spectrophotometry; conditions: ATCC 33844, 72 h, read-out: GI
Escherichia coli [35] = test: Antimicrobial activity against Escherichia coli O157:H7 ATCC 43894 assessed as growth inhibition rate at 25.52 mg/l after 72 hr by spectrophotometry; conditions: O157:H7 ATCC 43894, 72 h, read-out: GI
Listeria monocytogenes [36] = test: Antimicrobial activity against Listeria monocytogenes ATCC 19111 assessed as growth inhibition rate at 67.88 mg/l after 72 hr by spectrophotometry; conditions: ATCC 19111, 72 h, read-out: GI; outline: as §4

C=C[C@H](O)CCCCC
inhibition of growth at 25.52 µg/mL (Staphylococcus aureus [1]): 6.6%
inhibition of growth at 12.48 µg/mL (Bacillus cereus [2]): 0%
inhibition of growth at 339.32 µg/mL (Salmonella typhimurium [3]): 79.1%
inhibition of growth at 678.64 µg/mL (Vibrio parahaemolyticus [4]): 98.8%
inhibition of growth at 678.64 µg/mL (Bacillus cereus [5]): 90.8%
inhibition of growth at 25.52 µg/mL (Salmonella typhimurium [6]): 16.7%
inhibition of growth at 678.64 µg/mL (Escherichia coli [7]): 96.5%
inhibition of growth at 678.64 µg/mL (Listeria monocytogenes [8]): 39.8%
inhibition of growth at 25.52 µg/mL (Bacillus cereus [9]): 0%
inhibition of growth at 12.48 µg/mL (Listeria monocytogenes [10]): 5.4%
inhibition of growth at 678.64 µg/mL (Salmonella typhimurium [11]): 98.4%
inhibition of growth at 67.88 µg/mL (Staphylococcus aureus [12]): 5.7%
inhibition of growth at 339.32 µg/mL (Listeria monocytogenes [13]): 27.3%
inhibition of growth at 135.68 µg/mL (Vibrio parahaemolyticus [14]): 21.5%
inhibition of growth at 67.88 µg/mL (Salmonella typhimurium [15]): 17.7%
inhibition of growth at 12.48 µg/mL (Salmonella typhimurium [16]): 18.2%
inhibition of growth at 678.64 µg/mL (Staphylococcus aureus [17]): 80.6%
inhibition of growth at 339.32 µg/mL (Escherichia coli [18]): 87.2%
inhibition of growth at 135.68 µg/mL (Salmonella typhimurium [19]): 25.4%
inhibition of growth at 135.68 µg/mL (Escherichia coli [20]): 8.9%
inhibition of growth at 135.68 µg/mL (Staphylococcus aureus [21]): 8.7%
inhibition of growth at 12.48 µg/mL (Escherichia coli [22]): 8.3%
inhibition of growth at 67.88 µg/mL (Bacillus cereus [23]): 4.2%
inhibition of growth at 12.48 µg/mL (Vibrio parahaemolyticus [24]): 11.1%
inhibition of growth at 339.32 µg/mL (Staphylococcus aureus [25]): 50.2%
inhibition of growth at 67.88 µg/mL (Vibrio parahaemolyticus [26]): 13.5%
inhibition of growth at 135.68 µg/mL (Bacillus cereus [27]): 7.6%
inhibition of growth at 339.32 µg/mL (Vibrio parahaemolyticus [28]): 90.4%
inhibition of growth at 25.52 µg/mL (Listeria monocytogenes [29]): 6.7%
inhibition of growth at 339.32 µg/mL (Bacillus cereus [30]): 54.6%
inhibition of growth at 12.48 µg/mL (Staphylococcus aureus [31]): 3.6%
inhibition of growth at 135.68 µg/mL (Listeria monocytogenes [32]): 8.2%
inhibition of growth at 67.88 µg/mL (Escherichia coli [33]): 7.9%
inhibition of growth at 25.52 µg/mL (Vibrio parahaemolyticus [34]): 14.3%
inhibition of growth at 25.52 µg/mL (Escherichia coli [35]): 6.3%
inhibition of growth at 67.88 µg/mL (Listeria monocytogenes [36]): 5%
